According to ChEMBL document CHEMBL4219179, “Small-molecules that bind to the ubiquitin-binding motif of REV1 inhibit REV1 interaction with K164-monoubiquitinated PCNA and suppress DNA damage tolerance” (Bioorg Med Chem, 2018):
Calls of active or inactive are those of the source. The rule behind the calls is not given here.

Tests used:
[1] = biological target: T1, DNA repair protein REV1 (Homo sapiens) (UniProt Q9UBZ9); test: Inhibition of UbPCNA binding to EGFP-tagged REV1 (unknown origin) expressed in human U2OS cells assessed as reduction in cisplatin-induced recruitment of EGFP-REV1 to PCNA foci on chromatin at 150 uM treated after 3.5 hrs cisplatin exposure and measured 6 hrs after post dose by immunostaining based confocal microscopic analysis; format: cell-based
T1 sequence (whole entry): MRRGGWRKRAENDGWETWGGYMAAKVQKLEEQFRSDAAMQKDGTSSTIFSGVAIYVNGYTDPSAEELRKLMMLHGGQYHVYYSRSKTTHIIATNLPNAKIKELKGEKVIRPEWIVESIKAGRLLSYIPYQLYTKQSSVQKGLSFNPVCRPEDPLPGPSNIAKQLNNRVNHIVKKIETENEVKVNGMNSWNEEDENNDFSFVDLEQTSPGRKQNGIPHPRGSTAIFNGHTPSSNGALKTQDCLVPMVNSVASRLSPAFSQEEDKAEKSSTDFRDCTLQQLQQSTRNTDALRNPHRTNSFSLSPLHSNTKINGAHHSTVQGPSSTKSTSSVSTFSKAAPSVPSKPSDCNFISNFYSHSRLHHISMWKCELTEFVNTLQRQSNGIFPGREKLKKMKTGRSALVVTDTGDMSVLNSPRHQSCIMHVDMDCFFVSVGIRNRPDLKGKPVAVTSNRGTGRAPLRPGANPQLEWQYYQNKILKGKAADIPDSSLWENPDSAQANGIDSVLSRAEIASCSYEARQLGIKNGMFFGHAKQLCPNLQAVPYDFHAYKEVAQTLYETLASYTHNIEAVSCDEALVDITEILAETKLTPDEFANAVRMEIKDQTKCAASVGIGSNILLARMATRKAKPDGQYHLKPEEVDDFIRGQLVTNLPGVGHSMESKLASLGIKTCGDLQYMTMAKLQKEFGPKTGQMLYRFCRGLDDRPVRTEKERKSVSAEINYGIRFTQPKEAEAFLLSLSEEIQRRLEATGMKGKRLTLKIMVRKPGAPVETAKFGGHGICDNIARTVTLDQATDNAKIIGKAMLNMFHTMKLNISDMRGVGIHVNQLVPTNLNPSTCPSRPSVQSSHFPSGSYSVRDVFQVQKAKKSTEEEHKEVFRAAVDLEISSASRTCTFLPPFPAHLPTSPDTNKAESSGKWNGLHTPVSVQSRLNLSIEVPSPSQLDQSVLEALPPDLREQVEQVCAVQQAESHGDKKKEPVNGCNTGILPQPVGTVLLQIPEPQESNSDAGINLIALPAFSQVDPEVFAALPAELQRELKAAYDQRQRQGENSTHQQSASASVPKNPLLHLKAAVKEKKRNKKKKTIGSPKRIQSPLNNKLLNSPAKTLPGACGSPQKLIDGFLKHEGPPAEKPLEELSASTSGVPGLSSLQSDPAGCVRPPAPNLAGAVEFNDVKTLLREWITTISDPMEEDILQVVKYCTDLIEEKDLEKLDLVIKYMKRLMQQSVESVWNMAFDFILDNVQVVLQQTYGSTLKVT
In short: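 U2OS cells transfected with pEGFP-REV1. Two days later, 33 µM cisplatin for 3.5 h, then released into DMSO or 150 µM compound for 6 h. CSK/Triton pre-extraction, PFA fixation, methanol, PCNA (PC10) immunostain, confocal imaging. Pearson coefficient of PCNA vs REV1 per DAPI-defined nucleus; n=32–37 cells, two-tailed t-test.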

[2] = biological target: T1, DNA repair protein REV1 (Homo sapiens); test: Inhibition of REV1 in human HeLa cells assessed as reduction in 2.5 J/m2 UV light-induced cyclopyrimidine dimer removal at 150 uM by epi-fluorescence microscopic analysis; format: cell-based
In short: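 HeLa cells on coverslips given 0 or 2.5 J/m² UVC (254 nm), then DMSO or 150 µM compound. Fixed at time points up to 24 h, denatured in 2 M HCl and stained with anti-CPD (TDM-2). Epifluorescence mean green intensity per DAPI-defined nucleus; two-tailed t-test.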

[3] = Inhibition of biotin/Avi-tagged UbPCNA binding to recombinant human N-terminal His-tagged REV1 deletion mutant BRCT/UBM1/UBM2 domain expressed in Escherichia coli BL21(DE3) measured after 1 hr by AlphaScreen assay
In short: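 AlphaScreen with 200 nM biotin-AviTag-Ub-PCNA (enzymatically K164-ubiquitinated) and 40 nM N-His REV1 in PBS pH 7.4, 0.1% BSA, 0.05% Tween-20, with serial compound dilutions. Ni-chelate acceptor beads added, streptavidin donor beads after 1 h, read 1 h later; dose-response fitted on final concentrations.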

[4] = biological target: T1, DNA repair protein REV1 (Homo sapiens); test: (§1) Inhibition of REV1 in human U2OS cells assessed as potentiation of cisplatin-induced cytotoxicity by measuring reduction in colony formation at 75 uM incubated for 24 hrs after 24 hrs cisplatin exposure followed by culture medium replacement with fresh medium and measured after 7 days by crystal violet staining based assay relative to control; format: cell-based
In short: (§2)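 U2OS cells, 300 per well, settled overnight, then given cisplatin or 4-hydroxycyclophosphamide at the stated final level. After 24 h, compound or DMSO added; medium replaced after another 24 h and cells grown 7 days. Formaldehyde fixation, 0.5% crystal violet staining, colonies of more than ~40 cells counted; triplicates, survival set to 1 for vehicle (saline for cisplatin, DMSO for 4-HC).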

[5] = biological target: T1, DNA repair protein REV1 (Homo sapiens); test: Binding affinity to recombinant human REV1 UBM1/UBM2 domain (137 residues) expressed in Escherichia coli BL21(DE3) assessed as increase in NOE peaks at 200 uM by STD NMR spectral analysis
In short: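 STD NMR at 280 K with 10 µM protein and 200 µM compound. Saturation by a train of 30 ms Gaussian pulses for 4 s, on resonance at 0 ppm and off resonance at -40 ppm; 256 on/off FIDs recorded. REV1 UBM1-UBM2 expressed as for REV1 (His-tagged, Ni-NTA), tag removed by […].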

U2OS [6] = test: Cytotoxicity against human U2OS cells assessed as reduction in colony formation at 75 uM incubated for 24 hrs followed by culture medium replacement with fresh medium and measured after 7 days by crystal violet staining based assay relative to control; format: cell-based; in short: as §2
[7] = biological target: T1, DNA repair protein REV1 (Homo sapiens); test: Inhibition of REV1 in human WTK1 cells assessed as suppression of 0 to 128 J/m2 UV light-induced HPRT gene mutation by measuring reduction in number of resistant clones at 150 uM dosed Immediately following UVC treatment and measured after 21 hrs
In short: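 WTK-1 cells cleansed (CHAT, then THC) and conditioned in horse serum; 2×10^6 cells given UVC 0–128 J/m², then DMSO or 150 µM compound for 21 h. Survival plated at 1.6 cells/well (PE0, PE6). After 5 days' expression, 5,000 cells/well in 0.5 µg/mL 6-thioguanine; colonies scored after 11–12 days; mutation frequency normalized to plating efficiency.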

[8] = biological target: T1, DNA repair protein REV1 (Homo sapiens); test: as §1, with “4-hydroxycyclophosphamide-induced” for “cisplatin-induced”, “4-hydroxycyclophosphamide-exposure” for “cisplatin exposure”; format: cell-based; in short: as §2
[9] = Solubility of the compound in sodium phosphate buffer at pH 7; format: physicochemical
U2OS [10] = test: Cytotoxicity against human U2OS cells expressing EGFP-tagged REV1 (unknown origin) at 150 uM; format: cell-based
[11] = biological target: T1, DNA repair protein REV1 (Homo sapiens); test: Binding affinity to recombinant human REV1 UBM2 domain assessed as chemical shift perturbations on alpha-helix at REV1 UBM2 to compound molar ratio of 1:10 by [1H,15N]-HSQC NMR spectral analysis
In short: (§3)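 15N-labeled REV1 UBM2 in 20 mM sodium phosphate pH 7.0, 100 mM NaCl, titrated at protein:compound ratios 1:2, 1:4, 1:6, 1:8 and 1:10. 1H and 15N shifts of displaced peaks tracked at each point; weighted average shift δav(NH) = [(δH² + (δN/5)²)/2]^1/2 per backbone amide.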

[12] = biological target: T1, DNA repair protein REV1 (Homo sapiens); test: Binding affinity to recombinant human REV1 UBM2 domain assessed as chemical shift changes by [1H,15N]-HSQC NMR spectral analysis; in short: as §3

| inhibition [1] | inhibition [2] | IC50 [3] | inhibition [7] | solubility [9] | Activity [11] | Activity [12] | Compound | fold change (FC) [4] | Activity [5] | fold change (FC) (U2OS [6]) | fold change (FC) [8] | Activity (U2OS [10]) |
| --- | --- | --- | --- | --- | --- | --- | --- | --- | --- | --- | --- | --- |
| Active | Active | 3.4 µM | Active | Insoluble |  |  | O=C1CN(C(=O)CCc2cc(I)c(Oc3ccc(O)cc3)c(I)c2)CCN1 | 10 | Active | 2 | 10 |  |
|  |  | 9.7 µM |  | Soluble | Active | Dose-dependent effect | Cl.O=C(CCc1cc(I)c(Oc2ccc(O)cc2)c(I)c1)N1CCNCC1 |  | Active |  |  | Toxic |
